# Laboratory results taken from ChEMBL document CHEMBL1133630, “Chemical synthesis and pharmacology of 6- and 7-hydroxylated 2-carbomethoxy-3-(p-tolyl)tropanes: antagonism of cocaine's locomotor stimulant effects” (J Med Chem, 2000).
# Tests used:
# [1] = molecular target: T1, Sodium-dependent dopamine transporter (Rattus norvegicus, UniProt P23977); test: Inhibition of [3H]mazindol binding to dopamine transporter of rat striatal membranes.; assay type: cell membranes, Membrane
# [2] = species: Rattus norvegicus; test: To inhibit high affinity uptake of [3H]NE into nerve endings (synaptosomes) prepared from various regions of the rat brain.; assay type: functional
# How it was run: (§1)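 Radiolabelled monoamine uptake inhibition. Six drug concentrations, each in triplicate, chosen from preliminary screens to bracket the approximate IC50.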
# [3] = molecular target: T1, Sodium-dependent dopamine transporter; test: Inhibition of high affinity uptake of [3H]dopamine into nerve endings (synaptosomes) prepared from various regions of the rat brain.; assay type: subcellular; how it was run: as §1
# [4] = species: Rattus norvegicus; test: To inhibit high affinity uptake of [3H]5-HT into nerve endings (synaptosomes) prepared from various regions of the rat brain.; assay type: functional; how it was run: as §1
# [5] = species: Rattus norvegicus; test: To inhibit high affinity uptake of [3H]dopamine (DA) into nerve endings (synaptosomes) prepared from various regions of the rat brain.; assay type: functional; how it was run: as §1
# T1 sequence (P23977 whole entry): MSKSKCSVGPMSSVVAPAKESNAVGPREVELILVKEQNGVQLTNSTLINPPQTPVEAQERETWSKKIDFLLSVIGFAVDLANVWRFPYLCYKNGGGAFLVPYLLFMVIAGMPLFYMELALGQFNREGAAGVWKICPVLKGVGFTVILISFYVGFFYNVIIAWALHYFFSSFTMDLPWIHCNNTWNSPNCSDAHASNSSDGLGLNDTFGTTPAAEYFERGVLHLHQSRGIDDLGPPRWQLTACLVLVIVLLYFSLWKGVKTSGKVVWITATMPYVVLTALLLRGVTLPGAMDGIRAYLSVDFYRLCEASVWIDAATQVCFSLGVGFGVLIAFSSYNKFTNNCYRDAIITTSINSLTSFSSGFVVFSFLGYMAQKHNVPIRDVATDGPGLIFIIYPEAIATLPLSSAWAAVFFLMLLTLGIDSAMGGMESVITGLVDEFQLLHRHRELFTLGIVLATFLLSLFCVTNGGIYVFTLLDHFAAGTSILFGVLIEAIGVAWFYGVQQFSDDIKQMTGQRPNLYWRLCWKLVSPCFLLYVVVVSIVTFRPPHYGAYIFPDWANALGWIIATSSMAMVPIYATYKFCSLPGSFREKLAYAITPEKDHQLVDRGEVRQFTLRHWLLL
Compound,Ki [1] [nM],Ki [2] [nM],Ki [3] [nM],Ki [4] [nM],Ki [5] [nM]
COC(=O)[C@H]1C2[C@H](O)C[C@H](C[C@H]1c1ccc(C)cc1)N2C,135,60.9,,,
COC(=O)[C@@H]1C2C(O)C[C@H](C[C@@H]1c1ccc(C)cc1)N2C (stereo partly drawn),25.2,44.7,39.2,581,
COC(=O)[C@@H]1C2CC[C@H](C[C@@H]1c1ccccc1)N2C,89.4,37.2,,173,
COC(=O)[C@H]1C2[C@@H](O)C[C@H](C[C@H]1c1ccc(C)cc1)N2C (stereo in doubt; 14b),1400,300,2900,> 100000,
COC(=O)[C@@H]1C2C[C@H](O)[C@H](C[C@@H]1c1ccc(C)cc1)N2C,,154,,6700,
Cc1ccc(C2C[C@H]3CC4OC(=O)C2C4N3C)cc1 (stereo partly drawn),,,,,25000
COC(=O)[C@H]1C2[C@@H](O)C[C@H](C[C@H]1c1ccc(C)cc1)N2C (stereo in doubt; 19b),540,,676,,
COC(=O)[C@H]1[C@@H](OC(=O)c2ccccc2)C[C@@H]2CC[C@H]1N2C [COCAINE],,108,,155,
CCCC1C2CC[C@H](C[C@@H]1c1ccc(C)cc1)N2C (stereo partly drawn),21,6.3,51.8,80.2,
COC(=O)[C@H]1C2C(O)C[C@H](C[C@@H]1c1ccc(C)cc1)N2C (stereo partly drawn),2900,1000,5600,3000,
